Source: ChEMBL document CHEMBL4825692, “Benzofuranyl-2-imidazoles as imidazoline I2 receptor ligands for Alzheimer's disease” (Eur J Med Chem, 2021)
Active and inactive are the calls of the source. No cut-off for these calls is given here.

Columns and labels:
[1] = target: T1, Adrenergic receptor alpha-2 (Homo sapiens, UniProt P08913+P18825+P18089); assay: Displacement of [3H]-RX821002 from adrenergic alpha 2 receptor in post-mortem human brain frontal cortex membrane measured after 30 mins by liquid scintillation counting spectrometry; type: cell membranes
T1 sequence (P08913 whole entry): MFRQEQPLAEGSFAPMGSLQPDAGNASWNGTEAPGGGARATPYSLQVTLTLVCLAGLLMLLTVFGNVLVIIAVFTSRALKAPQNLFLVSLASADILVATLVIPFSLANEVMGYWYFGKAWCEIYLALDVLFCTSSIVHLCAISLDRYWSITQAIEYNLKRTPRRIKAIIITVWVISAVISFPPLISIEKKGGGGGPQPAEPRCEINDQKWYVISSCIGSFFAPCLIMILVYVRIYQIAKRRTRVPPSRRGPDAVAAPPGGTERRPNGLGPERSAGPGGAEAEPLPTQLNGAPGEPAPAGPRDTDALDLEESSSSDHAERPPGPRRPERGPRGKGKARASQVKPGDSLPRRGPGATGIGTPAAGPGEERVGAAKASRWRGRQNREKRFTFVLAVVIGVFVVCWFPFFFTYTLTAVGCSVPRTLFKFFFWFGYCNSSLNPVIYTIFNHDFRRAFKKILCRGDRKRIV
T1 sequence (P18825 whole entry): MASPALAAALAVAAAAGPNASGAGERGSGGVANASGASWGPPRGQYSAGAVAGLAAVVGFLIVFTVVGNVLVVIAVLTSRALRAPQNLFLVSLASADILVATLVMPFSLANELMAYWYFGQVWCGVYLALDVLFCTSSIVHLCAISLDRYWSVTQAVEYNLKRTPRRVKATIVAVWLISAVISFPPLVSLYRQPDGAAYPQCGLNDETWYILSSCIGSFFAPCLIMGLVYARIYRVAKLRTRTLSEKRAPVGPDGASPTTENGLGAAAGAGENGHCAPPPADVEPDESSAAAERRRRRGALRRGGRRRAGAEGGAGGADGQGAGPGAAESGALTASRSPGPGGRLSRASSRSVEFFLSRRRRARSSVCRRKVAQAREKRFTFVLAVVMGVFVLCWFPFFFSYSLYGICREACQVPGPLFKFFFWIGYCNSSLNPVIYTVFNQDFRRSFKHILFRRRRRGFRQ
T1 sequence (P18089 whole entry): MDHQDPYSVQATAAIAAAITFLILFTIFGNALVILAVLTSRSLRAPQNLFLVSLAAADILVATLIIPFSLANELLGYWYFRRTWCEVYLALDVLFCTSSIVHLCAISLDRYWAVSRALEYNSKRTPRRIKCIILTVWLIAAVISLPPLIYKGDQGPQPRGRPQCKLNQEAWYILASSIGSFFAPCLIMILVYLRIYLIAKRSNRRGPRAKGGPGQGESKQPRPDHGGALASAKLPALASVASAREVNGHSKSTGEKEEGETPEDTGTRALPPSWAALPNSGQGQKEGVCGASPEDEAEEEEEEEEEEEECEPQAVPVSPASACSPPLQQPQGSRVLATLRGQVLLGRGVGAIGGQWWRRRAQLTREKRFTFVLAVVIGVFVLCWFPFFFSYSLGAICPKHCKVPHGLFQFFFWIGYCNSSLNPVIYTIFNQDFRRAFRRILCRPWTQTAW

[2] = Acute toxicity in albino mouse assessed as effect on body weight at 100 mg/kg, ip; type: organism-based; settings: in vivo
[3] = Solubility of compound at pH 1.13; type: physicochemical; settings: buffer
Summary of the method: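 Solubility was measured at pH 1.13, 4.61 and 6.97, simulating gastric and intestinal fluids, and classed by European Pharmacopoeia terms.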

[4] = Microsomal stability in human liver microsomes assessed as parent compound remaining after 60 mins; type: ADME, Microsome; settings: read-out: Stabilty
Summary of the method: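 Human and mouse microsomes, incubation for 60 min, with percentage of parent compound remaining reported.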

[5] = Stability in human plasma assessed as compound remaining after 2 hrs; type: ADME, cell-free; settings: read-out: Stabilty
Summary of the method: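 Pooled human plasma from healthy donors, sampled at 0, 1, 2 and 6 h, reported as percentage of parent remaining.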

CAPAN-1 = assay: Cytotoxicity against human CAPAN-1 cells at 100 uM by real time IncuCyte proliferation assay; type: cell-based; settings: capan-1, 100 µM
Summary of the method: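 Adherent lines (LN-229, Capan-1, HCT-116, NCI-H460) seeded at 500–1500 cells/well and treated after overnight attachment. Suspension lines (HL-60, K-562, Z-138, DND-41) seeded at 2500–5500 cells/well directly with compound. Highest concentration 100 μM; proliferation tracked by real-time IncuCyte imaging over 72 h at 37 °C.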

[6] = AUC (0 to t) in CD-1 mouse at 10 mg/kg, po measured after 24 hrs by HPLC/UV-VS analysis; type: ADME, organism-based; parameters: route oral, time 24 hrs, dose 10 mg/kg; settings: in vivo
Summary of the method: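 Male CD1 mice; plasma concentration of drug at 15 min to 24 h after a single oral 10 mg/kg dose, measured by HPLC with UV at 290 nm (calibration 0,025-5 μg/mL, peak area ratio). Non-compartmental analysis of mean concentration–time curves: AUC by trapezoidal rule, Cmax read directly from the mean curve.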

[7] = Tmax in CD-1 mouse at 10 mg/kg, po measured after 24 hrs by HPLC/UV-VS analysis; type: ADME, organism-based; settings: in vivo
Summary of the method: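 Male CD1 mice (40–50 g, n = 3–4 per group) received a single 10 mg/kg dose. Plasma was taken at 15, 30, 45 and 60 min and 2, 3, 4, 5, 8 and 24 h. Drug was measured by HPLC-UV at 290 nm against a calibration of 0,025-5 μg/mL. Non-compartmental analysis used the mean curve: t1/2β = ln2/β from least-squares terminal slope; Tmax read directly.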

Mus musculus [8] = assay: Neuroprotection in naive mouse assessed as reduction in hippocampal FADD protein level at 50 mg/kg, ip by Western blot analysis relative to control; type: functional; parameters: scale not given: the % may be the effect or the level left
Summary of the method: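 Adult naive CD-1 mice received one i.p. dose (n = 7) or saline vehicle (2 ml/kg, n = 6) and were killed 1 h later. Hippocampal protein (40 µg) was run on 10% SDS-PAGE, blotted to nitrocellulose and probed with anti-FADD, then ECL. Band IOD densitometry was expressed as % of same-gel vehicle controls, averaged over 2–4 gels per sample.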

Mus musculus [9] = assay: Antialzheimer activity in 5xFAD transgenic Alzheimer disease mouse model assessed as increase in GPX1 expression at 1 mg/kg/day by Western blot analysis
Mus musculus [10] = assay: Antialzheimer activity in 5xFAD transgenic Alzheimer disease mouse model assessed as decrease in aldehyde dehydrogenase 2 expression at 1 mg/kg/day by Western blot analysis
[11] = Displacement of [3H]2-BFI from imidazoline I2 receptor in post-mortem human brain frontal cortex membrane one site model measured after 45 mins by liquid scintillation counting spectrometry
Homo sapiens = species: Homo sapiens; assay: Displacement of [3H]2-BFI from imidazoline I2 receptor in post-mortem human brain frontal cortex membrane assessed as occupancy at high affinity site measured after 45 mins by liquid scintillation counting spectrometry

Question: With `Cl.c1ccc2oc(-c3ncc[nH]3)cc2c1` as the molecule, how does the pKi [1] read?
Answer: The pKi was 3.18.

Question: And the Activity [2]?
Answer: Its Activity is “Non-Toxic”.

Question: And the solubility [3]?
Answer: The solubility was “Soluble”.

Question: And the remaining at 1 h [4]?
Answer: Its remaining at 1 h is 58%.

Question: And the remaining at 2 h [5]?
Answer: The remaining at 2 h was 77%.

Question: What about the Activity (CAPAN-1) of the same molecule?
Answer: Its Activity is “Non-Toxic”.

Question: And the AUC(0-t) at 24 h [6]?
Answer: The AUC(0-t) at 24 h was 2700 ng·h/mL.

Question: And the Tmax [7]?
Answer: The Tmax was 2 h.

Question: And the Activity (Mus musculus [8])?
Answer: The Activity was 34%.

Question: And the Activity (Mus musculus [9])?
Answer: Its Activity is “Active”.

Question: What about the Activity (Mus musculus [10]) of the same molecule?
Answer: The Activity was “Active”.

Question: What about the pKi [11] of the same molecule?
Answer: The pKi was 6.67.

Question: What about the Activity (Homo sapiens) of the same molecule?
Answer: The Activity was 34%.
